Reference: ChEMBL document CHEMBL4004841, “6-Cyclohexylmethyl-3-hydroxypyrimidine-2,4-dione as an inhibitor scaffold of HIV reverase transcriptase: Impacts of the 3-OH on inhibiting RNase H and polymerase” (Eur J Med Chem, 2017)
Activity calls are given as the source filed them. The rule behind the calls is not given here.

Key:
[1] = Cytotoxicity against human P4R5 cells; format: cell-based
[2] = Inhibition of RNase H activity of full length HIV reverse transcriptase using RNA-DNA duplex HTS-1 substrate; set-up: species or system Human immunodeficiency virus
[3] = test system: Human immunodeficiency virus 1; assay: Antiviral activity against HIV1 infected in human P4R5 cells assessed as reduction in viral infection preincubated with cells for 24 hrs followed by viral infection measured after 48 hrs by fluorescence based beta-galactosidase reporter gene assay; format: functional, cell-based; settings: Human immunodeficiency virus 1, P4/R5
Outline: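 P4R5 indicator cells at 4 × 10^3 per well in DMEM/10% FBS with puromycin (1 μg/ml). Cells pretreated with 1% DMSO or varying drug concentrations for 24h, infected with HIV at MOI 1.25, then incubated 48h. Read-out: lysis, MUG substrate, 4-MU fluorescence (ex 365 nm, em 446 nm). Dose-response; mean ± SD from at least two independent experiments.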

[4] = Inhibition of HIV reverse transcriptase polymerase activity assessed as reduction in dNTP incorporation using 100 nucleotide DNA/18 nucleotide DNA as template/primer measured after 30 mins; set-up: species or system Human immunodeficiency virus
Outline: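 20 nM full-length RT with 40 nM template/primer (18-nt DNA primer on 100-nt DNA template) and 10 μM dNTPs in 50 mM Tris pH 7.8, 50 mM NaCl, 1% DMSO, rising compound concentrations; started with 6 mM MgCl2, 30 min at 37 °C, stopped with 100 mM EDTA. Mean ± standard deviation, ≥2 independent experiments.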

[5] = Inhibition of strand transfer activity of HIV integrase expressed in Escherichia coli using 5'-[32P]-labeled oligonucleotide substrate after 60 mins by PAGE analysis; set-up: species or system Human immunodeficiency virus
Outline: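 Recombinant IN (400 nM), purified with 10% glycerol in buffers, with 20 nM 5'-[32P] oligonucleotide substrate and inhibitor dilutions in 50 mM MOPS pH 7.2, 7.5 mM MgCl2, 14.3 mM 2-mercaptoethanol, 37 °C for 60 min; 10% DMSO controls. Products resolved on 20% polyacrylamide–7 M urea gels, quantified by phosphorimaging densitometry; IC50 by logistic nonlinear regression.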

[6] = test system: Human immunodeficiency virus type 1 reverse transcriptase (Human immunodeficiency virus 1), Q72547 [K103N]; assay: Inhibition of polymerase activity of HIV reverse transcriptase K103N mutant assessed as reduction in dNTP incorporation up to 10 uM using 100 nucleotide DNA/18 nucleotide DNA as template/primer measured after 30 mins
Outline: (§1)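 Mutant RT (20 nM) with 40 nM 18-nt DNA primer annealed to 100-nt DNA template and 10 μM dNTPs, in 50 mM Tris pH 7.8, 50 mM NaCl, 1% DMSO, with increasing compound up to 10 μM. Started with 6 mM MgCl2, run 30 min at 37 °C, stopped with 100 mM EDTA; DNA extension measured.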

[7] = test system: Human immunodeficiency virus type 1 reverse transcriptase (Human immunodeficiency virus 1), Q72547 [Y181C]; assay: Inhibition of polymerase activity of HIV reverse transcriptase Y181C mutant assessed as reduction in dNTP incorporation up to 10 uM using 100 nucleotide DNA/18 nucleotide DNA as template/primer measured after 30 mins; outline: as §1
[8] = test system: Human immunodeficiency virus 1; assay: Antiviral activity against HIV1 infected in human CEM-SS cells assessed as reduction in virus-induced cytopathic effect after 6 days by MTS assay; format: functional, cell-based; settings: Human immunodeficiency virus 1, CEM-SS, 144 h
Outline: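 CEM-SS cells mixed with pre-titered HIV-1 IIIB and compound, incubated 6 days; virus titer set so virus-control wells lose 70–95% viability. Cell, virus, compound-toxicity and compound-only colorimetric controls on each plate; AZT positive control. Viability by MTS; EC50 derived; mean ± standard deviation from at least two independent experiments.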

SMILES | CC50 [1] [µM] | IC50 [2] [µM] | EC50 [3] [µM] | IC50 [4] [µM] | IC50 [5] [µM] | inhibition [6] | inhibition [7] | EC50 [8] [µM]
Cc1c(CC2CCCCC2)n(COCc2ccc(F)c(F)c2)c(=O)[nH]c1=O | 65 | > 10 | 0.21 | 10 | – | – | – | –
Cc1c(CC2CCCCC2)n(COCc2cccc(Cl)c2F)c(=O)n(O)c1=O | > 100 | 2.2 | > 15 | > 10 | > 100 | – | – | –
CC(C)c1c(CC2CCCCC2)n(COCc2ccccc2)c(=O)n(O)c1=O | > 100 | 5.2 | 0.026 | 0.45 | > 100 | inactive | inactive | –
Cc1c(CC2CCCCC2)n(COCCc2ccc(F)cc2)c(=O)n(O)c1=O | > 100 | 3.9 | 10 | > 10 | > 100 | – | – | –
CCc1c(CC2CCCCC2)n(COCc2ccc(F)c(F)c2)c(=O)n(O)c1=O | > 100 | 1.7 | 4.1 | > 10 | > 100 | – | – | –
CCc1c(CC2CCCCC2)n(COCc2ccccc2)c(=O)[nH]c1=O | > 50 | > 10 | 0.0062 | 0.22 | – | – | – | –
CCc1c(CC2CCCCC2)n(COCc2ccc(C)cc2)c(=O)n(O)c1=O | > 100 | 2.1 | 0.43 | 6.5 | > 100 | – | – | –
CCc1c(CC2CCCCC2)n(COCc2cccc(Cl)c2F)c(=O)n(O)c1=O | > 100 | 1.1 | 0.42 | 6.5 | > 100 | – | – | 1.8
CCc1c(CC2CCCCC2)n(COCc2ccc(C(F)(F)F)cc2)c(=O)[nH]c1=O | 28 | > 10 | 0.039 | 0.81 | – | – | – | –
CC(C)c1c(CC2CCCCC2)n(COCc2ccc(F)cc2)c(=O)[nH]c1=O | 31 | > 10 | 0.0072 | 0.3 | – | – | – | –
CCc1c(CC2CCCCC2)n(COCc2ccccc2)c(=O)n(O)c1=O | > 100 | 5.5 | 0.059 | 2.3 | > 100 | – | – | 0.56
CCc1c(CC2CCCCC2)n(COCc2ccc(C(F)(F)F)cc2)c(=O)n(O)c1=O | > 100 | 10 | 2.4 | 7 | > 100 | – | – | –
CC(C)c1c(CC2CCCCC2)n(COCc2ccccc2)c(=O)[nH]c1=O | 23 | > 10 | 0.0052 | 0.085 | – | – | – | –
CCc1c(CC2CCCCC2)n(COCc2ccc(F)c(F)c2)c(=O)[nH]c1=O | 29 | > 10 | 0.014 | 0.82 | – | – | – | –
Cc1c(CC2CCCCC2)n(COCc2ccc(F)c(F)c2)c(=O)n(O)c1=O | > 100 | 4.6 | > 15 | 10 | > 100 | – | – | –
CCc1c(CC2CCCCC2)n(COCc2ccc(F)cc2)c(=O)n(O)c1=O | > 100 | 5.8 | 0.039 | 1.5 | > 100 | – | – | 0.32
CCc1c(CC2CCCCC2)n(COCc2cccc(Cl)c2F)c(=O)[nH]c1=O | 32 | > 10 | 0.048 | 1.5 | – | – | – | –
Cc1c(CC2CCCCC2)n(COCCc2ccc(F)cc2)c(=O)[nH]c1=O | 56 | > 10 | 5.3 | > 10 | – | – | – | –
CC(C)c1c(Cc2ccccc2)n(COCc2ccccc2)c(=O)[nH]c1=O | 58 | > 10 | 0.011 | 0.42 | – | – | – | –
CCc1c(CC2CCCCC2)n(COCc2ccc(F)cc2)c(=O)[nH]c1=O | 42 | > 10 | 0.0075 | 0.48 | – | – | – | –
Cc1c(CC2CCCCC2)n(COCc2cccc(Cl)c2F)c(=O)[nH]c1=O | 38 | > 10 | 0.83 | 10 | – | – | – | –
CC(C)c1c(CC2CCCCC2)n(COCc2ccc(F)cc2)c(=O)n(O)c1=O | > 100 | 2.7 | 2.4 | 9.9 | > 100 | – | – | –
Cc1c(CC2CCCCC2)n(COCc2ccccc2)c(=O)[nH]c1=O | > 100 | > 10 | 0.065 | 6.8 | – | – | – | –
Cc1c(CC2CCCCC2)n(COCc2ccccc2)c(=O)n(O)c1=O | > 100 | 3.1 | > 15 | > 10 | > 100 | – | – | –
Cc1c(CC2CCCCC2)n(COCc2ccc(C(F)(F)F)cc2)c(=O)[nH]c1=O | > 100 | > 10 | 0.8 | 10 | – | – | – | –
CCc1c(CC2CCCCC2)n(COCc2ccc(C)cc2)c(=O)[nH]c1=O | 30 | > 10 | 0.011 | 0.36 | – | – | – | –
Cc1c(CC2CCCCC2)n(COCc2ccc(C(F)(F)F)cc2)c(=O)n(O)c1=O | > 100 | 7.6 | > 15 | 10 | > 100 | – | – | –
